According to ChEMBL document CHEMBL4665666, “Discovery and characterization of trypanocidal cysteine protease inhibitors from the 'malaria box'” (Eur J Med Chem, 2019):
Activity calls are given as the source filed them. The calls are words filed in the database; no cut-off is given here.

Tests used:
[1] = target: Cruzipain (Trypanosoma cruzi) (UniProt P25779); experiment: Inhibition of recombinant Trypanosoma cruzi cruzain at 5 uM using Z-FR-AMC as substrate preincubated for 10 mins followed by substrate addition and measured at 12 sec interval for 5 mins by fluorimetric analysis relative to control; settings: time 15.0 min
Chain of Cruzipain (Trypanosoma cruzi) (P25779 123-467 limits assumed): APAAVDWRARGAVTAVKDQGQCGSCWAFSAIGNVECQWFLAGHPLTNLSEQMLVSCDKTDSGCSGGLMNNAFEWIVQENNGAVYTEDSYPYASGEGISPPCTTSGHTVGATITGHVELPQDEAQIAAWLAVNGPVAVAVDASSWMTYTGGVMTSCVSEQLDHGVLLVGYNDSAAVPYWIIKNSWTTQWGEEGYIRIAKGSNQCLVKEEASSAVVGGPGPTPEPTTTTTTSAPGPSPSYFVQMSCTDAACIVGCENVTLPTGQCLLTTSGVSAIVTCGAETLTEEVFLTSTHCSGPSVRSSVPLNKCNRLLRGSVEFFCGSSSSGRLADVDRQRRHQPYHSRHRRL
How it was run: (§1)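 Recombinant rhodesain or cruzain (1 nM) in 0.1 M sodium acetate pH 5.5, 0.01% Triton X-100, 1 mM β-mercaptoethanol. Compound at a single concentration, either without or after 10 min enzyme pre-incubation. Inhibition is relative to DMSO, with E-64 as positive control. Done in duplicate (primary screen) or triplicate.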

[2] = target: Rhodesain (Trypanosoma brucei rhodesiense) (UniProt Q95PM0); experiment: Inhibition of recombinant Trypanosoma brucei rhodesain expressed in Pichia pastoris at 5 uM using Z-FR-AMC as substrate and measured at 12 sec interval for 5 mins without preincubation by fluorimetric analysis relative to control; how it was run: as §1
Chain of Rhodesain (Trypanosoma brucei rhodesiense) (Q95PM0 1-450): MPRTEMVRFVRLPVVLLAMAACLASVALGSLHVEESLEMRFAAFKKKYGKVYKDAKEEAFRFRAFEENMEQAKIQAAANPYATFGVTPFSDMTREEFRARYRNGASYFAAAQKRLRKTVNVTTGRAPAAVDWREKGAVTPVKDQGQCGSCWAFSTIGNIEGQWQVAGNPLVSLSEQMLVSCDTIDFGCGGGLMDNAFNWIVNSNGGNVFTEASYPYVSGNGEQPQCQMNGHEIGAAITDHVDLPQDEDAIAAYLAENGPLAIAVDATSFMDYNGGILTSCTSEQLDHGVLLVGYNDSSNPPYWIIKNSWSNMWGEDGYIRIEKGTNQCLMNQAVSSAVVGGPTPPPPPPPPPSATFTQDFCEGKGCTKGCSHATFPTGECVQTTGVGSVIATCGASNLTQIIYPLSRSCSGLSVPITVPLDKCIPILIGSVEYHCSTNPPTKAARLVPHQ

[3] = target: Rhodesain (Trypanosoma brucei rhodesiense) (UniProt Q95PM0); experiment: Inhibition of recombinant Trypanosoma brucei rhodesain expressed in Pichia pastoris at 5 uM using Z-FR-AMC as substrate preincubated for 10 mins followed by substrate addition and measured at 12 sec interval for 5 mins by fluorimetric analysis relative to control; settings: time 15.0 min; how it was run: as §1
[4] = target: Cruzipain (Trypanosoma cruzi) (UniProt P25779); experiment: Inhibition of recombinant Trypanosoma cruzi cruzain at 10 uM using Z-FR-AMC as substrate and measured at 12 sec interval for 5 mins without preincubation by fluorimetric analysis relative to control
How it was run: as §1, with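 “pre-incubation. Z-FR-AMC 2.5 µM, read at 340/440 nm every 12 s for 5 min.” for “pre-incubation.”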

[5] = target: Cruzipain (Trypanosoma cruzi) (UniProt P25779); experiment: Inhibition of recombinant Trypanosoma cruzi cruzain at 10 uM using Z-FR-AMC as substrate preincubated for 10 mins followed by substrate addition and measured at 12 sec interval for 5 mins by fluorimetric analysis relative to control; settings: time 15.0 min
How it was run: as §1, with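 “pre-incubation. Z-FR-AMC 2.5 µM, read at 340/440 nm every 12 s for 5 min.” for “pre-incubation.”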

[6] = target: Rhodesain (Trypanosoma brucei rhodesiense) (UniProt Q95PM0); experiment: Inhibition of recombinant Trypanosoma brucei rhodesain expressed in Pichia pastoris at 10 uM using Z-FR-AMC as substrate and measured at 12 sec interval for 5 mins without preincubation by fluorimetric analysis relative to control
How it was run: as §1, with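 “pre-incubation. Z-FR-AMC 2.5 µM, read at 340/440 nm every 12 s for 5 min.” for “pre-incubation.”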

[7] = target: Rhodesain (Trypanosoma brucei rhodesiense) (UniProt Q95PM0); experiment: Inhibition of recombinant Trypanosoma brucei rhodesain expressed in Pichia pastoris at 10 uM using Z-FR-AMC as substrate preincubated for 10 mins followed by substrate addition and measured at 12 sec interval for 5 mins by fluorimetric analysis relative to control; settings: time 15.0 min
How it was run: as §1, with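 “pre-incubation. Z-FR-AMC 2.5 µM, read at 340/440 nm every 12 s for 5 min.” for “pre-incubation.”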

[8] = target: Cruzipain (Trypanosoma cruzi) (UniProt P25779); experiment: Inhibition of recombinant Trypanosoma cruzi cruzain at 300 uM using Z-FR-AMC as substrate and measured at 12 sec interval for 5 mins without preincubation by fluorimetric analysis relative to control
How it was run: as §1, with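 “pre-incubation. Z-FR-AMC 2.5 µM, read at 340/440 nm every 12 s for 5 min.” for “pre-incubation.”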

[9] = target: Cruzipain (Trypanosoma cruzi) (UniProt P25779); experiment: Inhibition of recombinant Trypanosoma cruzi cruzain at 300 uM using Z-FR-AMC as substrate preincubated for 10 mins followed by substrate addition and measured at 12 sec interval for 5 mins by fluorimetric analysis relative to control; settings: time 15.0 min
How it was run: as §1, with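 “pre-incubation. Z-FR-AMC 2.5 µM, read at 340/440 nm every 12 s for 5 min.” for “pre-incubation.”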

[10] = target: Rhodesain (Trypanosoma brucei rhodesiense) (UniProt Q95PM0); experiment: Inhibition of recombinant Trypanosoma brucei rhodesain expressed in Pichia pastoris at 300 uM using Z-FR-AMC as substrate and measured at 12 sec interval for 5 mins without preincubation by fluorimetric analysis relative to control
How it was run: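 Run with no pre-incubation or with 10 min enzyme-compound pre-incubation. Fluorescence read at 340/440 nm. Concentration was set by solubility under assay conditions. Inhibition is against DMSO, with E-64 as positive control; triplicate.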

Cruzipain = Cruzipain (Trypanosoma cruzi, UniProt P25779); experiment: Inhibition of recombinant Trypanosoma cruzi cruzain using Z-FR-AMC as substrate and measured at 12 sec interval for 5 mins without preincubation by fluorimetric analysis
Chain of Cruzipain (P25779 whole entry): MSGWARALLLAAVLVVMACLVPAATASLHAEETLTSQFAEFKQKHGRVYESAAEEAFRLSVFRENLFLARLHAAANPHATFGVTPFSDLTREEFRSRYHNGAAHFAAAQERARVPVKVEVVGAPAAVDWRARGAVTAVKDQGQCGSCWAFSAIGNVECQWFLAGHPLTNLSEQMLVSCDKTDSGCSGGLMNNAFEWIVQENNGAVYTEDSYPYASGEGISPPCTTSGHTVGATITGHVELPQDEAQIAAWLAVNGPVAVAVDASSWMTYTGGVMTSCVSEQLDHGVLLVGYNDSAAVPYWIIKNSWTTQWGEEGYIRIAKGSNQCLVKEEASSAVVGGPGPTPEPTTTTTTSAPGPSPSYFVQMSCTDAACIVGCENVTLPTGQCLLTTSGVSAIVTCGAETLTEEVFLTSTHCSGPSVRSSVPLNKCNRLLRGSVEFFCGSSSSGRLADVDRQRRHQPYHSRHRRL
How it was run: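 Cruzain (recombinant, 1 nM) in 0.1 M sodium acetate pH 5.5 with 0.01% Triton X-100 and 1 mM β-mercaptoethanol; Z-FR-AMC 2.5 µM, read at 340/440 nm every 12 s for 5 min, with or without 10 min enzyme–compound pre-incubation. […] For mechanism and Ki, 0.3–20.0 µM substrate and five inhibitor levels were used, with Lineweaver-Burk plots.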

[11] = target: Cruzipain (Trypanosoma cruzi) (UniProt P25779); experiment: Inhibition of recombinant Trypanosoma cruzi cruzain at 100 uM preincubated for 10 mins in presence of 0.1% Triton X-100 relative to control
How it was run: (§2)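 To test detergent sensitivity, cruzain was pre-incubated 10 min at room temperature with compound with no Triton X-100, 0.01% or 0.1% Triton X-100. Cleavage of Z-FR-AMC was then followed at pH 5.5 in acetate buffer. Percent inhibition was compared across detergent levels.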

[12] = target: Cruzipain (Trypanosoma cruzi) (UniProt P25779); experiment: Inhibition of recombinant Trypanosoma cruzi cruzain at 100 uM preincubated for 10 mins in presence of 0.01% Triton X-100 relative to control; how it was run: as §2
[13] = target: Cruzipain (Trypanosoma cruzi) (UniProt P25779); experiment: Inhibition of recombinant Trypanosoma cruzi cruzain at 100 uM preincubated for 10 mins in absence of Triton X-100 relative to control; how it was run: as §2
[14] = target: Cruzipain (Trypanosoma cruzi) (UniProt P25779); experiment: Inhibition of recombinant Trypanosoma cruzi cruzain at 100 uM preincubated with BSA for 5 mins followed by incubation with enzyme for 5 mins followed by substrate addition relative to control; settings: time 10.0 min
How it was run: (§3)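 For BSA sensitivity, compound was held 5 min with BSA (2 mg/mL in 0.001% Triton X-100), then 5 min with 1 nM cruzain, before substrate was added and activity monitored. Parallel runs omitted BSA under otherwise identical conditions.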

[15] = target: Cruzipain (Trypanosoma cruzi) (UniProt P25779); experiment: Inhibition of recombinant Trypanosoma cruzi cruzain at 100 uM preincubated with enzyme for 5 mins followed by substrate addition in absence of BSA relative to control; how it was run: as §3
cathepsin B = cathepsin B (Rattus norvegicus, UniProt P00787); experiment: Inhibition of rat cathepsin B at 100 uM using Z-FR-AMC as substrate measured after 15 mins without preincubation by microplate reader based assay relative to control; settings: probe Z-FR-AMC
Chain of cathepsin B (P00787 whole entry): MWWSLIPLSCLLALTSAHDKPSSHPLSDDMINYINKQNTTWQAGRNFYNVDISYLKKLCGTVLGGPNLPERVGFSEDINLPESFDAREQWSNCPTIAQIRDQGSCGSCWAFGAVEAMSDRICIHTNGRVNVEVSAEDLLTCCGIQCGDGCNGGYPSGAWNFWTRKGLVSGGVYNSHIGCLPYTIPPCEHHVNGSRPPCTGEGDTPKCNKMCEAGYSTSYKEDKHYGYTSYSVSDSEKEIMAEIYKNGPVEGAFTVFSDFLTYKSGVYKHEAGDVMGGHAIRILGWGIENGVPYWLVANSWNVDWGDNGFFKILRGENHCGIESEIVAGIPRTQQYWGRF
How it was run: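 Rat cathepsin B (20 nM) at 25°C in 100 mM sodium phosphate, 100 mM NaCl, 1 mM EDTA, 1 mM DTT, 0.01% CHAPS. Compound pre-incubated 0 or 5 min with enzyme; Z-FR-AMC 50 µM, ex 380/em 440 nm, monitored 15 min. Inhibition is versus 2% DMSO, with 1 µM E64 control. Two independent experiments in triplicate.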

[16] = test system: Trypanosoma brucei rhodesiense; experiment: Trypanocidal activity against Trypanosoma brucei rhodesiense STI B900 assessed as reduction in parasite viability; type: functional, organism-based
Trypanosoma cruzi = experiment: Trypanocidal activity against Trypanosoma cruzi Y strain trypomastigotes infected in C57BL/6 mouse peritoneal macrophage assessed as reduction in number of trypomastigotes release at 50 uM and measured after day 3 to day 11 post-infection by Neubauer chamber method; type: functional, organism-based; settings: time 11.0 day
How it was run: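 Thioglycolate-elicited peritoneal macrophages from female C57BL/6 mice, 2 × 10^5/well, infected 2 h at 37°C with Y strain trypomastigotes at 5:1 (parasite:cell) and washed. They were then held with compound (3.125–50 µM) or IFN-γ 100 ng/mL. Trypomastigotes released into the supernatant were counted in a Neubauer chamber at several days after infection. Three independent experiments, each in triplicate.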

Structure (SMILES)	inhibition [1]	inhibition [2]	inhibition [3]	inhibition [4]	inhibition [5]	inhibition [6]	inhibition [7]	inhibition [8]	inhibition [9]	inhibition [10]	IC50 (Cruzipain)	inhibition [11]	inhibition [12]	inhibition [13]	inhibition [14]	inhibition [15]	inhibition at 0.25 h, 100 µM (cathepsin B)	IC50 [16]	Activity (Trypanosoma cruzi)
Cl.Cl.Clc1cc(Br)ccc1-c1ccc(CNCC2CCNCC2)o1	56.7%	31.3%	49.6%	25%	15%	10%	2%	78%	84%	96%	26 µM	76.7%	67.1%	96.8%	90.1%	86.2%	1.3%	0.1 µM	Active
Cn1c(=O)n(C)c2cc(CNCCNc3ccnc4cc(Cl)ccc34)ccc21	79.7%	47.7%	81.4%	13%	18%	10%	12%	75%	80%	67%	145 µM	56.4%	74.8%	64.5%	87.8%	62.1%	9.9%	0.4 µM	Active
